{
  "source": "paper PMC9302689",
  "about": "(British Journal of Clinical Pharmacology, 2022)",
  "key": {"[1]": {"system": "healthy male subjects", "assay": "NeuroCart pupillometry", "assay_type": "in vivo, human", "details": "12-hour post-dose period", "summary_of_the_method": "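In healthy men given a single dose or placebo, both eyes were photographed simultaneously with the head in a support. This was done twice pre-dose and at 0.5–10 h post-dose. Change from baseline over 12 h was analysed by MMRM against pooled placebo, with baseline as covariate.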"}, "[2]": {"biological_target": "NMDA receptor", "assay": "In vitro binding affinity, NMDA receptor", "details": "read-out: Ki, NMDA receptor; preclinical in vitro panel"}, "[3]": {"system": "dopamine release induced by infusion of NMDA in the striatum", "assay": "NMDA-induced dopamine release in the striatum", "assay_type": "in vivo", "details": "rats, oral dose of 10 mg/kg"}},
  "data": [
    {"smiles": "CN1CCC23CCCCC2C1Cc1ccc(C(N)=O)cc13", "note": "(stereo not drawn) [ALKS 7119, (9α, 13α)‐17‐methylmorphinan‐3‐carboxamide]", "values": [
      {"measurement": "Left pupil/iris ratio, LSM CFB", "setting": "[1]; 3 mg single oral dose", "value": 0.01},
      {"measurement": "Right pupil/iris ratio, LSM CFB", "setting": "[1]; 3 mg single oral dose", "value": 0.02},
      {"measurement": "Left pupil/iris ratio, LSM CFB", "setting": "[1]; 10 mg single oral dose", "value": 0.04},
      {"measurement": "Right pupil/iris ratio, LSM CFB", "setting": "[1]; 10 mg single oral dose", "value": 0.03},
      {"measurement": "Left pupil/iris ratio, LSM CFB", "setting": "[1]; 25 mg single oral dose", "value": 0.04},
      {"measurement": "Right pupil/iris ratio, LSM CFB", "setting": "[1]; 25 mg single oral dose", "value": 0.03},
      {"measurement": "Left pupil/iris ratio, LSM CFB", "setting": "[1]; 50 mg single oral dose", "value": 0.05},
      {"measurement": "Right pupil/iris ratio, LSM CFB", "setting": "[1]; 50 mg single oral dose", "value": 0.07},
      {"measurement": "Left pupil/iris ratio, LSM CFB", "setting": "[1]; 75 mg single oral dose", "value": 0.04},
      {"measurement": "Right pupil/iris ratio, LSM CFB", "setting": "[1]; 75 mg single oral dose", "value": 0.03},
      {"measurement": "Left pupil/iris ratio, LSM CFB", "setting": "[1]; 100 mg single oral dose", "value": 0.04},
      {"measurement": "Right pupil/iris ratio, LSM CFB", "setting": "[1]; 100 mg single oral dose", "value": 0.05},
      {"measurement": "Left pupil/iris ratio, LSM CFB", "setting": "[1]; 125 mg single oral dose", "value": 0.04},
      {"measurement": "Right pupil/iris ratio, LSM CFB", "setting": "[1]; 125 mg single oral dose", "value": 0.05},
      {"measurement": "Left pupil/iris ratio, LSM CFB", "setting": "[1]; 150 mg single oral dose", "value": 0.03},
      {"measurement": "Right pupil/iris ratio, LSM CFB", "setting": "[1]; 150 mg single oral dose", "value": 0.05},
      {"measurement": "Left pupil/iris ratio, LSM CFB", "setting": "[1]; 175 mg single oral dose", "value": 0.05},
      {"measurement": "Right pupil/iris ratio, LSM CFB", "setting": "[1]; 175 mg single oral dose", "value": 0.06},
      {"measurement": "Left pupil/iris ratio, LSM CFB", "setting": "[1]; 200 mg single oral dose", "value": 0.08},
      {"measurement": "Right pupil/iris ratio, LSM CFB", "setting": "[1]; 200 mg single oral dose", "value": 0.06},
      {"measurement": "Ki", "setting": "[2]", "value": 7.44, "unit": "µM"},
      {"measurement": "Effect on dopamine release induced by NMDA infusion in the striatum", "setting": "[3]", "value": "completely blocked dopamine release"}
    ]}
  ]
}
